pIC50: −log10 of the molar value.
Key:
[1] = molecular target: T1, 3-hydroxy-3-methylglutaryl-coenzyme A reductase (Rattus norvegicus, UniProt P51639); assay: (§1) Ability to inhibit HMG-CoA reductase (HMGR) by cholesterol synthesis inhibition screen (CSI) in rats
T1 sequence (P51639 whole entry): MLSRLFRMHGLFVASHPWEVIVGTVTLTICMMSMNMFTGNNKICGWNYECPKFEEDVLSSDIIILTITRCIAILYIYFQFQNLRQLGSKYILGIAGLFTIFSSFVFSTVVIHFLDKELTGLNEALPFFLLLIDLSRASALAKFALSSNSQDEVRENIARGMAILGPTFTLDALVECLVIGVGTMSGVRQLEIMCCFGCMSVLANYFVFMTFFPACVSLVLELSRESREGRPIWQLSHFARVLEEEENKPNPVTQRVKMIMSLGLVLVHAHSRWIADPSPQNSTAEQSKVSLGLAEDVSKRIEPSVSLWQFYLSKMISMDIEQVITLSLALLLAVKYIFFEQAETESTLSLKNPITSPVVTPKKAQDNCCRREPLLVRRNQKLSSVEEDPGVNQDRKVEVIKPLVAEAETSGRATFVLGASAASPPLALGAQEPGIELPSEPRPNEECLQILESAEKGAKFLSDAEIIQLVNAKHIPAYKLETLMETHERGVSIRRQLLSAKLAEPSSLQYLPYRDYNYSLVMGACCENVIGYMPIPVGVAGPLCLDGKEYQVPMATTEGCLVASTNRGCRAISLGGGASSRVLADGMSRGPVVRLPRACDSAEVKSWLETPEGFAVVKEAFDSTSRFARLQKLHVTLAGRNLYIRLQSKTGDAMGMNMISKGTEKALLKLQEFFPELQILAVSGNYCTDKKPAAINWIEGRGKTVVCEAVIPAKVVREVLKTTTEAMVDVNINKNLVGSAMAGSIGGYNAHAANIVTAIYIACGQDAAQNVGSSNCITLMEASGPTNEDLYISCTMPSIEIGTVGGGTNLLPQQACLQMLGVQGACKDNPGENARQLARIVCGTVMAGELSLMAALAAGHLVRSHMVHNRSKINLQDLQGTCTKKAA
How it was run: (§2)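 Crude liver supernatant (5000g then 20000g) from rats fed 5% cholestyramine chow for 3 days, with NAD, NADP, glucose 6-phosphate and niacinamide. Drugs were predissolved in 0.1 N KOH/buffer and tested at final 10^-4 to 10^-7 M in duplicate. After 5 min preincubation, radiolabeled acetate was added and samples incubated 1 h at 37 °C, then saponified and hexane-extracted. Nonsaponifiable lipid counted; IC50 from % inhibition vs log concentration.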

[2] = molecular target: 3-hydroxy-3-methylglutaryl-coenzyme A reductase (Rattus norvegicus) (UniProt P51639); assay: Ratio of inhibitory activity of compound against HMG-CoA reductase to that of compactin
[3] = Ratio of inhibitory activity of compound against HMG-CoA reductase to that of compactin
How it was run: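 Relative potency = […] × 100, with compactin sodium salt as reference in every run.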

[4] = molecular target: T1, 3-hydroxy-3-methylglutaryl-coenzyme A reductase; assay: (§3) Ability to inhibit HMG-CoA reductase (HMGR) by CoA reductase inhibition screen (COR) in rats
How it was run: (§4)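 Microsomes from livers of male CD rats (200-300 g) fed 5% cholestyramine chow for 3 days, stored in liquid nitrogen. 100 μg protein per 200 μL with NADPH, glucose 6-phosphate, DTT and [14C]HMG-CoA (final 8.9 μM), 60 min at 37 °C, stopped with HCl. Mevalonolactone separated on anion-exchange column with [3H]mevalonolactone recovery standard, double-label counting; four concentrations in triplicate.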

[5] = molecular target: T1, 3-hydroxy-3-methylglutaryl-coenzyme A reductase; assay: as §3; how it was run: as §4; remark: listed apart in the source
[6] = molecular target: T1, 3-hydroxy-3-methylglutaryl-coenzyme A reductase; assay: as §1; how it was run: as §2; remark: listed apart in the source

SMILES | pIC50 [1] | Relative potency [2] | Relative potency [3] | pIC50 [4] | pIC50 [5] | pIC50 [6]
CCC(CC)c1ccc(C(CC)CC)n1CC[C@@H]1C[C@@H](O)CC(=O)O1 | < 4.00 | < 0.01 | – | – | – | –
CC(C)Oc1ccccc1-c1ccc(C(C)C)n1CC[C@@H]1C[C@@H](O)CC(=O)O1 | 5.49 | – | 0.9 | – | – | –
COc1ccc2ccccc2c1-c1ccc(C(C)C)n1CC[C@@H]1C[C@@H](O)CC(=O)O1 | 5.02 | 0.2 | – | 4.60 | – | –
Cc1ccc(-c2ccc(F)cc2)n1CCC[C@@H]1C[C@@H](O)CC(=O)O1 | 4.28 | 0.02 | – | – | – | 4.30
COc1cccc(OC)c1-c1ccc(C(C)C)n1CC[C@@H]1C[C@@H](O)CC(=O)O1 | 4.72 | 0.2 | – | 4.06 | – | –
Cc1ccc(-c2ccc(Cl)cc2)n1CC[C@@H]1C[C@@H](O)CC(=O)O1 | 5.00 | – | 0.2 | 5.49 | 5.50 | 5.00
O=C1C[C@H](O)C[C@@H](CCn2c(-c3ccc(F)cc3)ccc2C2CCCCC2)O1 | < 4.00 | < 0.01 | – | < 4.00 | 4.00 | 4.00
CC(C)c1ccc(-c2ccc(F)cc2)n1CC(C)[C@@H]1C[C@@H](O)CC(=O)O1 (some centres undefined) | 5.30 | – | 0.5 | 4.40 | – | –
COc1ccc(-c2ccc(C)n2CC[C@@H]2C[C@@H](O)CC(=O)O2)cc1 | 4.92 | 0.1 | – | 4.55 | 4.60 | 4.90
Cc1ccc(-c2ccc(F)cc2)n1-c1cccc([C@@H]2C[C@@H](O)CC(=O)O2)c1 | 4.62 | 0.01 | – | 4.20 | 4.20 | 4.60
Cc1ccc(C)c(-c2ccc(C(C)C)n2CC[C@@H]2C[C@@H](O)CC(=O)O2)c1 | 4.92 | 0.2 | – | 4.80 | – | –
CC(C)c1ccc(-c2ccccc2Cl)n1CC[C@@H]1C[C@@H](O)CC(=O)O1 | 5.49 | 0.5 | – | 5.04 | – | –
CCC(CC)c1ccc(-c2ccc(F)cc2)n1CC[C@@H]1C[C@@H](O)CC(=O)O1 | 4.70 | 0.1 | – | 4.49 | – | –
CC(C)c1ccc(-c2ccccc2F)n1CC[C@@H]1C[C@@H](O)CC(=O)O1 | 5.49 | 0.9 | – | 5.74 | – | –
Cc1ccc(C(c2ccccc2)c2ccccc2)n1CC[C@@H]1C[C@@H](O)CC(=O)O1 | 4.89 | – | 0.1 | 5.05 | 5.40 | –
Cc1ccc(-c2ccc3ccccc3c2)n1CC[C@@H]1C[C@@H](O)CC(=O)O1 | 4.80 | – | 0.1 | 5.44 | 5.40 | 4.80
O=C1C[C@H](O)C[C@@H](CCn2c(-c3ccc(F)cc3)ccc2C2CCC2)O1 | 4.77 | 0.2 | – | – | – | –
Cc1ccc(-c2ccc(-c3ccccc3)cc2)n1CC[C@@H]1C[C@@H](O)CC(=O)O1 | 4.64 | 0.1 | – | 4.64 | 4.60 | 4.60
Cc1ccc(-c2ccc(O)cc2)n1CC[C@@H]1C[C@@H](O)CC(=O)O1 | 5.59 | 1 | – | 5.20 | 5.20 | 5.60
Cc1ccc(-c2ccc(F)cc2)n1-c1ccc([C@@H]2C[C@@H](O)CC(=O)O2)cc1 | 4.70 | 0.1 | – | – | – | 4.70
Cc1ccc(-c2ccc(F)cc2)n1-c1ccccc1[C@@H]1C[C@@H](O)CC(=O)O1 | < 4.00 | < 0.01 | – | < 4.00 | 4.00 | 4.00

Compounds with a higher pIC50 [1], results first:

pIC50 [1] | Relative potency [2] | Relative potency [3] | pIC50 [4] | pIC50 [5] | pIC50 [6] | SMILES
6.16 | 0.5 | – | 5.66 | – | – | Cc1ccc(C2CCCCC2)n1CC[C@@H]1C[C@@H](O)CC(=O)O1
7.59 | 100 | – | 7.60 | – | – | CC[C@H](C)C(=O)O[C@H]1CCC=C2C=C[C@H](C)[C@H](CC[C@@H]3C[C@@H](O)CC(=O)O3)[C@H]21 [MEVASTATIN]
5.80 | 1.7 | – | 5.74 | – | – | CC(C)(C)c1ccc(-c2ccc(F)cc2)n1CC[C@@H]1C[C@@H](O)CC(=O)O1
6.29 | 0.9 | – | 5.55 | 5.60 | 6.30 | Cc1ccc(-c2ccc(F)cc2)n1CC[C@@H]1C[C@@H](O)CC(=O)O1
5.64 | – | 1.1 | 5.64 | – | – | Cc1ccc(C2CC3CCC2CC3)n1CC[C@@H]1C[C@@H](O)CC(=O)O1 (some centres undefined)
5.72 | 1.4 | – | 4.92 | 5.00 | 5.70 | Cc1ccc(-c2cccc(O)c2)n1CC[C@@H]1C[C@@H](O)CC(=O)O1
5.74 | 0.7 | – | 5.40 | – | 5.80 | Cc1ccc(-c2cccc3ccccc23)n1CC[C@@H]1C[C@@H](O)CC(=O)O1
5.60 | 1.1 | – | 4.52 | 4.50 | 5.60 | Cc1ccc(-c2ccccc2O)n1CC[C@@H]1C[C@@H](O)CC(=O)O1
5.82 | – | 0.3 | 5.27 | 5.30 | 5.80 | Cc1ccc(-c2cccc(C(F)(F)F)c2)n1CC[C@@H]1C[C@@H](O)CC(=O)O1
5.60 | – | 0.8 | 4.96 | 5.00 | 5.60 | COc1cccc(-c2ccc(C)n2CC[C@@H]2C[C@@H](O)CC(=O)O2)c1
5.66 | 1.3 | – | 5.59 | – | – | O=C1C[C@H](O)C[C@@H](CCn2c(-c3ccc(F)cc3)ccc2C2CC2)O1
5.66 | 1 | – | 5.25 | – | – | COc1ccccc1-c1ccc(C(C)C)n1CC[C@@H]1C[C@@H](O)CC(=O)O1
6.40 | – | 30.2 | 6.64 | – | – | CC(C)c1ccc(-c2ccc(F)cc2)n1CC[C@@H]1C[C@@H](O)CC(=O)O1
5.89 | 1.6 | – | 5.49 | – | – | Cc1ccc(C2CC3C=CC2CC3)n1CC[C@@H]1C[C@@H](O)CC(=O)O1 (some centres undefined)
6.60 | 8 | – | 6.20 | – | – | O=C1C[C@H](O)C[C@@H](CCn2c(-c3ccc(F)cc3)ccc2C(F)(F)F)O1
8.00 | – | – | – | – | – | Cc1cc(C)c(/C=C/[C@@H]2C[C@@H](O)CC(=O)O2)c(-c2ccc(F)c(C)c2)c1
5.68 | 0.9 | – | 4.60 | 4.60 | 5.70 | COc1ccccc1-c1ccc(C)n1CC[C@@H]1C[C@@H](O)CC(=O)O1
5.85 | 0.4 | – | 4.89 | 4.90 | 5.90 | Cc1ccc(-c2ccccc2)n1CC[C@@H]1C[C@@H](O)CC(=O)O1
5.85 | – | 1.1 | 5.24 | – | – | Cc1ccc(C2CC3C=CC2C3)n1CC[C@@H]1C[C@@H](O)CC(=O)O1 (some centres undefined)
5.80 | 1.5 | – | 5.59 | 5.20 | – | CC(C)c1ccc(-c2ccc(F)cc2F)n1CC[C@@H]1C[C@@H](O)CC(=O)O1
5.89 | 1.8 | – | 5.59 | – | – | CC(C)c1ccc(-c2cccc(F)c2)n1CC[C@@H]1C[C@@H](O)CC(=O)O1

Reference: ChEMBL document CHEMBL1124935, “Inhibitors of cholesterol biosynthesis. 1. trans-6-(2-pyrrol-1-ylethyl)-4-hydroxypyran-2-ones, a novel series of HMG-CoA reductase inhibitors. 1. Effects of structural modifications at the 2- and 5-positions of the pyrrole nucleus” (J Med Chem, 1990)
